Test results published in ChEMBL document CHEMBL5678798 (Clin Cancer Res, 2009).
Active and inactive are the calls of the source. The calls are words filed in the database; no cut-off is given here.

Columns and labels:
NCI-H1299 = assay: Antiproliferative activity against human NCI-H1299 cells assessed as reduction in cell viability after 72 hrs by CellTiter-Glo assay; assay type: functional, cell-based; conditions: NCI-H1299, 72 h
Procedure, shortened: (§1)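 Cells seeded in 96-well plates, left overnight at 37°C, then exposed to a range of test concentrations for 72 h. Viability read by CellTiter-Glo luminescence; IC50 from four-parameter curve fit. Lines kept at 37°C, 5% CO2, in recommended growth medium.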

[1] = Cytotoxicity against HFF cells assessed as reduction in cell viability after 72 hrs by CellTiter-Glo assay; assay type: toxicity, cell-based; conditions: human; procedure, shortened: as §1
COLO 205 [2] = assay: Induction of cell cycle arrest in human COLO 205 cells assessed as increase in cells accumulation at G1 phase at 0.03 to 10 uM incubated for 24 to 48 hrs by propidium iodide staining based flow cytometric analysis; assay type: functional; conditions: dose 0.03-10 µM, time lower 24.0 hrs, time upper […]
Procedure, shortened: (§2)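 COLO 205, MCF-7 or NCI-H929 cells seeded in 96-well plates overnight at 37°C, then exposed to DMSO or increasing compound concentrations for 24 or 48 h. Fixed and stained with propidium iodide (Vindelov method), then analysed by flow cytometry for sub-G1, G1, S and G2-M fractions. Experiment repeated twice.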

MCF7 = assay: Induction of cell cycle arrest in human MCF7 cells assessed as effect on sub-2N-DNA content at 0.03 to 10 uM incubated for 24 to 48 hrs by propidium iodide staining based flow cytometric analysis; assay type: functional; conditions: dose 0.03-10 µM, time lower 24.0 hrs, time upper […]; procedure, shortened: as §2
NCI-H929 [3] = assay: Induction of cell cycle arrest in human NCI-H929 cells assessed as increase in cells accumulation at G1 phase at 0.03 to 10 uM incubated for 24 to 48 hrs by propidium iodide staining based flow cytometric analysis; assay type: functional; conditions: dose 0.03-10 µM, time lower 24.0 hrs, time upper […]; procedure, shortened: as §2
NCI-H929 [4] = assay: Induction of cell cycle arrest in human NCI-H929 cells assessed as effect on sub-2N-DNA content at 0.03 to 10 uM incubated for 24 to 48 hrs by propidium iodide staining based flow cytometric analysis; assay type: functional; conditions: dose 0.03-10 µM, time lower 24.0 hrs, time upper […]; procedure, shortened: as §2
COLO 205 [5] = assay: Induction of cell cycle arrest in human COLO 205 cells assessed as cells accumulation at S phase at 1 umol/L incubated for 48 hrs by propidium iodide staining based flow cytometric analysis (reference value: 9%); assay type: functional; conditions: dose 1 µmol/L, at 1 µM; procedure, shortened: as §2
[6] = In vivo inhibition of IGF1R in mouse NIH-3T3/LISN cells implanted in IGF1-stimulated nu/nu CD-1 mouse assessed as reduction in IGF1R phosphorylation at 30 mg/kg, po pretreated for 4 to 8 hrs followed by IGF1 stimulation and measured after 10 min by […] relative to control; assay type: functional; conditions: time 240-490 min
Procedure, shortened: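 Time course: tumor-bearing female nu/nu CD-1 mice, three per group, given a single oral 30 mg/kg dose or vehicle. IGF-I given 10 min before blood and tumor collection at each time point. Tumor phospho-IGF-IR/total IGF-IR measured by capture-plate europium phosphotyrosine assay and expressed as % of ligand-stimulated control.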

Activin receptor type-2B = Activin receptor type-2B (Homo sapiens, UniProt Q13705); assay: Inhibition of ActRIIB (unknown origin)
Chain of Activin receptor type-2B (Q13705 whole entry): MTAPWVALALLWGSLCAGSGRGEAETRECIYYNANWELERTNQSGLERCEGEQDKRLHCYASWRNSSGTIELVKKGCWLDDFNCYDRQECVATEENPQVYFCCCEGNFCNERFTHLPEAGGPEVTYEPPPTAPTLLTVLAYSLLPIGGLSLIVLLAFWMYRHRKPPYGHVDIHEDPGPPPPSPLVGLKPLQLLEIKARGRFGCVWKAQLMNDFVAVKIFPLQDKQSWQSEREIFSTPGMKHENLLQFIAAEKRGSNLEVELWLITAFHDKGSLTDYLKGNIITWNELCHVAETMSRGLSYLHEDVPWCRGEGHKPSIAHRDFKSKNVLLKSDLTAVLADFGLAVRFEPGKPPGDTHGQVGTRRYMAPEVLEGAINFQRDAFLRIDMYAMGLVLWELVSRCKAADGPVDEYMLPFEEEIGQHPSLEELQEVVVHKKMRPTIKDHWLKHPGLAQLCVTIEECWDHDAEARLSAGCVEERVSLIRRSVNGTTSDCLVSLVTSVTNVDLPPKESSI

[7] = biological target: Inhibitor of nuclear factor kappa-B kinase subunit beta (Homo sapiens, UniProt O14920); assay: Inhibition of IKK2 (unknown origin)
Chain of Inhibitor of nuclear factor kappa-B kinase subunit beta (O14920 whole entry): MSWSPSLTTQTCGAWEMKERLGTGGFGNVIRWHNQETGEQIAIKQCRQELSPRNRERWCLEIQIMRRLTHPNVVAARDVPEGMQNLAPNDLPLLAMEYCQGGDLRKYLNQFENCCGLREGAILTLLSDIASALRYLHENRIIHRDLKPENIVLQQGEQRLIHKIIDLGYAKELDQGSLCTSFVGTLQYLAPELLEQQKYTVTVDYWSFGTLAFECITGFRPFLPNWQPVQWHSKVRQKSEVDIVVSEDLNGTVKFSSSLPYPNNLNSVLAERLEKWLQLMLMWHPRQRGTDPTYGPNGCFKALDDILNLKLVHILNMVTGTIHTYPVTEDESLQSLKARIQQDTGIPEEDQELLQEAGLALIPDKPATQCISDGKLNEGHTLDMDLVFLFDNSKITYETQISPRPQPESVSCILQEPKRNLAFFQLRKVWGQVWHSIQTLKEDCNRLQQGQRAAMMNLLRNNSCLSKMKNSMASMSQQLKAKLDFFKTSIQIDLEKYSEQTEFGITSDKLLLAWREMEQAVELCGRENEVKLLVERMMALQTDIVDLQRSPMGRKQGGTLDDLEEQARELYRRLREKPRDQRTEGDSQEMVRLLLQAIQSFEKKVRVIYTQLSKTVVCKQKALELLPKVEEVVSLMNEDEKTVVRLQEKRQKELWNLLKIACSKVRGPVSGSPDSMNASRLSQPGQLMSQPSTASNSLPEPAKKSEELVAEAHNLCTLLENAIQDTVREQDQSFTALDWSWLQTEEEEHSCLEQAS

[8] = Inhibition of p70S6K (unknown origin); parameters: species or system Homo sapiens
[9] = biological target: 3-phosphoinositide-dependent protein kinase 1 (Homo sapiens, UniProt O15530); assay: Inhibition of PDK1 (unknown origin)
Chain of 3-phosphoinositide-dependent protein kinase 1 (O15530 whole entry): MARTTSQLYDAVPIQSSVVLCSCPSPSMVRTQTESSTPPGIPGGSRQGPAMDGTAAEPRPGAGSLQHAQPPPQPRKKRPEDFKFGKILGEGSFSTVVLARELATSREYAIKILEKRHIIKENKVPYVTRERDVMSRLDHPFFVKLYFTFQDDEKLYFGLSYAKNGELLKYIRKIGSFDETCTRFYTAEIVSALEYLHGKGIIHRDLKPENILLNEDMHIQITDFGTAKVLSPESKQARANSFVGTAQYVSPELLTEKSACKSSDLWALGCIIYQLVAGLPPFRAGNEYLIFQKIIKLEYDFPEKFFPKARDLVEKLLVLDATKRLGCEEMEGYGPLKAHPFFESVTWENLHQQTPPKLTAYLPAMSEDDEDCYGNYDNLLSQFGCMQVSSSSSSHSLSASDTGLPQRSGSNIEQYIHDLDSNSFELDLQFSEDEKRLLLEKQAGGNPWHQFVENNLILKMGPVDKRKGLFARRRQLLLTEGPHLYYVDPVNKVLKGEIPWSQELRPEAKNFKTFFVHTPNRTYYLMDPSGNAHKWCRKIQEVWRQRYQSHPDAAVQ

[10] = Inhibition of […] N-terminal 6His-tagged full length human P110delta/full length human p85beta expressed in baculovirus infected Sf21 cells at 0.3 uM by filter binding assay relative to control; conditions: condition cancer
[11] = biological target: Serine/threonine-protein kinase PLK1 (Homo sapiens) (UniProt P53350); assay: Inhibition of N-terminal 6His-tagged recombinant human Plk1 expressed in baculovirus infected Sf21 cells at 0.3 uM by filter binding assay relative to control
Chain of Serine/threonine-protein kinase PLK1 (Homo sapiens) (P53350 whole entry): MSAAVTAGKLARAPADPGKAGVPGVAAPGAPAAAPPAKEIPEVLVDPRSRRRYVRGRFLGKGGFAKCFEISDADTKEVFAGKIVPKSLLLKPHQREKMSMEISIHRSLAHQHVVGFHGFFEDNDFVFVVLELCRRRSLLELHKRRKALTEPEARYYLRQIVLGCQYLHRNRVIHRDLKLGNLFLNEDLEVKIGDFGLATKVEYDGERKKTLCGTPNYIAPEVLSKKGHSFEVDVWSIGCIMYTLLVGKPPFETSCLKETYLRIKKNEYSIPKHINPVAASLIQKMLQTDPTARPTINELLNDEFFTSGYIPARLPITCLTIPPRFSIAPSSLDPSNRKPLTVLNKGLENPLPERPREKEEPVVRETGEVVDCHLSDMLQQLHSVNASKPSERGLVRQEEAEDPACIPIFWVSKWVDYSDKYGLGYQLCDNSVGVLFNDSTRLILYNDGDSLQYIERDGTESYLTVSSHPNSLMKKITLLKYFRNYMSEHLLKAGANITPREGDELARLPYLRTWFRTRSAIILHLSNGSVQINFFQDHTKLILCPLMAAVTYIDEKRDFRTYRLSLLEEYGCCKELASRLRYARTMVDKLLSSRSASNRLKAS
Procedure, shortened: (§3)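 Outsourced single-concentration screen in a commercial panel of 233 protein kinases, run as radiometric filter-binding activity assays. Test agent was tested at 0.3 or 3 µmol/L, as given in each line, from a 10 mmol/L DMSO stock. Activity is expressed as percent inhibition relative to control.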

[12] = biological target: LIM domain kinase 1 (Homo sapiens) (UniProt P53667); assay: Inhibition of N-terminal 6His-tagged recombinant human LIMK1 (285 to 638 residues) expressed in baculovirus infected Sf21 cells at 3 uM by filter binding assay relative to control; procedure, shortened: as §3
Chain of LIM domain kinase 1 (Homo sapiens) (P53667 whole entry, looked up, the tested form may be a part): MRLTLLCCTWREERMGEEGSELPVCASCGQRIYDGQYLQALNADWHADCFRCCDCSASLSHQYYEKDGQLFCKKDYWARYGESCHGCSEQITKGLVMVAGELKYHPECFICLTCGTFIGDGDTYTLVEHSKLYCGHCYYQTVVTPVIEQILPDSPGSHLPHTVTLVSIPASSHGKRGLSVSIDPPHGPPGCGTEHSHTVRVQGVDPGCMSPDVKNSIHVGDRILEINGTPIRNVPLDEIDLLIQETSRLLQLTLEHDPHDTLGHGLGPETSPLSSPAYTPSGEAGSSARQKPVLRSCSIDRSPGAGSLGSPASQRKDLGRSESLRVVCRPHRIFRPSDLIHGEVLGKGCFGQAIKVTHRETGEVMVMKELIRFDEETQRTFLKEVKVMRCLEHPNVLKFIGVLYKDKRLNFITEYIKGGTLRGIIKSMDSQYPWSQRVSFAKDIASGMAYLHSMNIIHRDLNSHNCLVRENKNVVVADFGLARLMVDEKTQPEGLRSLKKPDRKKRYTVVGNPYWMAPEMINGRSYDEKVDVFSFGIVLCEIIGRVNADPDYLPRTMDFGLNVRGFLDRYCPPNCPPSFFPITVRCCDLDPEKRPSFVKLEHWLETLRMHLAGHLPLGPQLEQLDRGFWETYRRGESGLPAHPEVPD

[13] = biological target: cAMP-dependent protein kinase catalytic subunit PRKX (Homo sapiens) (UniProt P51817); assay: Inhibition of N-terminal 6His-tagged recombinant full-length human PrKX expressed in baculovirus infected Sf21 cells at 3 uM by filter binding assay relative to control
Chain of cAMP-dependent protein kinase catalytic subunit PRKX (Homo sapiens) (P51817 whole entry): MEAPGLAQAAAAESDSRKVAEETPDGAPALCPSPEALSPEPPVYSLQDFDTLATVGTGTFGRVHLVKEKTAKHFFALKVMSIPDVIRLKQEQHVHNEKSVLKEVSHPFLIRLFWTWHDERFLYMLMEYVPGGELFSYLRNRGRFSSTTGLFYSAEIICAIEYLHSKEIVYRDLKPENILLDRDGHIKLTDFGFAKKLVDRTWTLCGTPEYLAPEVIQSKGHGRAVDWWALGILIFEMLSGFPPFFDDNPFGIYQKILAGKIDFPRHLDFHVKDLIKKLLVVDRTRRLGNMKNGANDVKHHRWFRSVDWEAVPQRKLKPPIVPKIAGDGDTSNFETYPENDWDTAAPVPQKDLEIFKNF
Procedure, shortened: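 KinaseProfiler panel of 233 kinases: radiometric filter-binding activity assays with compound at 0.3 or 3 µmol/L. Read-out is percent inhibition.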

[14] = biological target: Tyrosine-protein kinase HCK (Homo sapiens, UniProt P08631); assay: Inhibition of N-terminal 6His-tagged recombinant human Hck (230 to 497 residues) expressed in baculovirus infected Sf21 cells by filter binding assay
Chain of Tyrosine-protein kinase HCK (P08631 whole entry, the tested form may be a part): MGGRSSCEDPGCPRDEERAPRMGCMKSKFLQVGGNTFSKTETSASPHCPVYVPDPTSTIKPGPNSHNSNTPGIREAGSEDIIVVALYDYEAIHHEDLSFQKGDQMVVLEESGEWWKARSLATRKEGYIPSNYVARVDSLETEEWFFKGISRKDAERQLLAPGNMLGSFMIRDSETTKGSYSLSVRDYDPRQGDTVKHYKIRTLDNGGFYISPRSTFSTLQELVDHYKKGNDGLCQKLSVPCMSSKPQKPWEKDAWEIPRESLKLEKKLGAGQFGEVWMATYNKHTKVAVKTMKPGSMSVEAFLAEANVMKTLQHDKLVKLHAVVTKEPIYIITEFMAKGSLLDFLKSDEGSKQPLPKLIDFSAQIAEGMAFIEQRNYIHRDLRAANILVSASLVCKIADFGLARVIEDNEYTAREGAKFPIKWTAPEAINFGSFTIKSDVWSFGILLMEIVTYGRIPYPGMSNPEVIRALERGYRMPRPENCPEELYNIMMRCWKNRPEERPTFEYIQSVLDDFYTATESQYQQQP

[15] = biological target: Tyrosine-protein kinase FRK (Homo sapiens, UniProt P42685); assay: Inhibition of N-terminal 6His-tagged recombinant human PTK5 (218 to end residues) expressed in baculovirus infected Sf21 cells by filter binding assay
Chain of Tyrosine-protein kinase FRK (P42685 whole entry): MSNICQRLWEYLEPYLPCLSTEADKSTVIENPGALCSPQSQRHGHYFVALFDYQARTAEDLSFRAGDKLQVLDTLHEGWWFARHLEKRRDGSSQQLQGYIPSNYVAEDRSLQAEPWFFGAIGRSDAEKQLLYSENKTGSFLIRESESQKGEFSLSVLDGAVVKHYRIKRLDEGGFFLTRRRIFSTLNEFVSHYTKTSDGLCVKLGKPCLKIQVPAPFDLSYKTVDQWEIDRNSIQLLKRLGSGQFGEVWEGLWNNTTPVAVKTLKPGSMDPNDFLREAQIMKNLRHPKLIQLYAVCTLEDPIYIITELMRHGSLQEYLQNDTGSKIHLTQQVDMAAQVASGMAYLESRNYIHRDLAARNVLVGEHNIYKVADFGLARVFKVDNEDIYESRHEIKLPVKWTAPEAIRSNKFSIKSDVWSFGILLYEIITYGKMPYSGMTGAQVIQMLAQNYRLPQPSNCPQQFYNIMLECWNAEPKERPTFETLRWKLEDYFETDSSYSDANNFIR

SMILES: CCc1cc(Nc2nccc(-c3c(-c4ccc(OC)c(C(=O)Nc5c(F)cccc5F)c4)nc4ccccn34)n2)c(OC)cc1N1CCC(N2CCN(S(C)(=O)=O)CC2)CC1
- IC50 (NCI-H1299): > 20 µM
- IC50 at 72 h [1]: > 20 µM
- Activity (COLO 205 [2]): Active
- Activity (MCF7): inactive
- Activity (NCI-H929 [3]): Active
- Activity (NCI-H929 [4]): inactive
- Activity (COLO 205 [5]): 6%
- inhibition in vivo at 30 mg/kg [6]: > 90%
- IC50 (Activin receptor type-2B): > 10 µM
- IC50 [7]: 13 µM
- IC50 [8]: > 10 µM
- IC50 [9]: > 10 µM
- inhibition at 0.3 µM [10]: 1%
- inhibition [11]: -8%
- inhibition [12]: 18%
- inhibition [13]: 1%
- IC50 [14]: 275 nM
- IC50 [15]: 16 nM
